Experiments:
[1] = biological target: T1, 5-hydroxytryptamine receptor 1A (Rattus norvegicus, UniProt P19327); experiment: Binding affinity at 5-hydroxytryptamine 1A receptor
T1 sequence (P19327 whole entry): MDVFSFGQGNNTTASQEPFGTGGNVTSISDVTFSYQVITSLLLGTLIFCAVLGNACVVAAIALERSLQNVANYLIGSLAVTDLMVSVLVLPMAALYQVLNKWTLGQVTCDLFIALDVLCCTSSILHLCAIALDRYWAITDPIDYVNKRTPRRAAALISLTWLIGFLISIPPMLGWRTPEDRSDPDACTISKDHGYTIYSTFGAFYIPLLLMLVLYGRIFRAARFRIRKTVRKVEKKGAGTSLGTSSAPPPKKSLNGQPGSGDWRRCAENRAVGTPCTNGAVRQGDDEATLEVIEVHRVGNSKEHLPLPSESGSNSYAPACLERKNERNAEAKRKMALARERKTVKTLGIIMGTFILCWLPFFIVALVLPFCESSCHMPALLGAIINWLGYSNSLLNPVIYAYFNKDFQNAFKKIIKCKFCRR
How it was run: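 Rat hippocampal membranes (1/100 wt/vol) in 50 mM Tris pH 7.7 with 4 mM CaCl2, 0.1% ascorbic acid and pargyline. Membranes were spun at 25000g, preincubated 30 min at 37 °C and respun, then incubated with 0.4 nM [3H]-8-OH-DPAT for 30 min at 25 °C. 5-HT defined nonspecific binding, and samples were filtered on PEI-soaked GF/B. IC50 came from regression; pKi = −log[IC50/(1+[L]/Kd)].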

[2] = tested on: Rattus norvegicus; experiment: Compound after subcutaneous administration was evaluated for antagonist activity against hypothermia induced by 8-hydroxy -DPAT in rat; format: functional; settings: sc, read-out: ID50 (the source's name)
How it was run: (§1)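 Male Wistar rats (200-220 g) had rectal temperature taken, then received the test drug sc in distilled water (1.0 mL/kg). After 30 min they got 8-OH-DPAT 0.16 mg/kg sc, and temperature was remeasured 30 min later. Change from basal was scored.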

[3] = tested on: Rattus norvegicus; experiment: Minimum effective agonist dose administered subcutaneously; format: functional; settings: sc, read-out: MED
How it was run: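 Male Wistar rats (200-220 g) were given the test drug alone sc in water (1.0 mL/kg), with vehicle reinjected at 30 min. Rectal temperature change from basal was measured 60 min after the first injection. MED for hypothermia was set against vehicle by ANOVA with Dunnett's test, P < 0.05.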

[4] = tested on: Rattus norvegicus; experiment: Minimum effective antagonist dose administered subcutaneously; format: functional; settings: sc, read-out: MED; how it was run: as §1
[5] = species on record: Rattus norvegicus; experiment: Maximum agonist effect (% effect) expressed relative to 8-hydroxy-DPAT (100%); format: functional
How it was run: (§2)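 In the rat rectal-temperature model (sc dosing, 8-OH-DPAT 0.16 mg/kg sc for antagonism), the maximal percentage of induced hypothermia (agonist) and of block of 8-OH-DPAT hypothermia (antagonist) was recorded. Each value is given with the dose at which it was reached.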

[6] = species on record: Rattus norvegicus; experiment: Maximum antagonist effect (% effect) expressed relative to 8-hydroxy-DPAT (100%); format: functional; how it was run: as §2
[7] = Ratio of MED (agonist) to that of MED (antagonist) values.; format: functional
How it was run: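 The MED for inducing hypothermia alone was divided by the MED for blocking 8-OH-DPAT (0.16 mg/kg sc) hypothermia. Both MEDs came from sc dosing in male Wistar rats and were tested against vehicle by ANOVA with Dunnett's test, P < 0.05.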

[8] = biological target: Serotonin 1a (5-HT1a) receptor/Adrenergic receptor alpha-1 (Rattus norvegicus) (UniProt P15823+P23944+P43140+P19327); experiment: Ki ratio measured as the Ki values of alpha-1 adrenergic receptor to that of 5-hydroxytryptamine 1A receptor; format: protein assay
[9] = biological target: T2, Adrenergic receptor alpha-1 (Rattus norvegicus, UniProt P15823+P23944+P43140); experiment: In vitro binding affinity towards Alpha-1 adrenergic receptor in rat cortex was determined using [3H]prazosin as radioligand
T2 sequence (P15823 whole entry): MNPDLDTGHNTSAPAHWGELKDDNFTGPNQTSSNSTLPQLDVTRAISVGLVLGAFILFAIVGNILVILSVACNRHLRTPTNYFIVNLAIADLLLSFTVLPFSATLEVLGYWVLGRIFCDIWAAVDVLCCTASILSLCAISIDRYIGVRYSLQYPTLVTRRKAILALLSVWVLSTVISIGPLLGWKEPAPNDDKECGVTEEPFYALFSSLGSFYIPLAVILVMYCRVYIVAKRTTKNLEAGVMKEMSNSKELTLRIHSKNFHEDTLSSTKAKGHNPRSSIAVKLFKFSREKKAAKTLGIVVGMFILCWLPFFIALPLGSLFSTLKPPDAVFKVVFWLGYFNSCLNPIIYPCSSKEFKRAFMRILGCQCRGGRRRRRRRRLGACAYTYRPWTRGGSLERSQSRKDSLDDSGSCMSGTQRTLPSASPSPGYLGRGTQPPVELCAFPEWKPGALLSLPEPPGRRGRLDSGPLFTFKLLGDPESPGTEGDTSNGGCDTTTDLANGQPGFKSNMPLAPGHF
T2 sequence (P23944 whole entry): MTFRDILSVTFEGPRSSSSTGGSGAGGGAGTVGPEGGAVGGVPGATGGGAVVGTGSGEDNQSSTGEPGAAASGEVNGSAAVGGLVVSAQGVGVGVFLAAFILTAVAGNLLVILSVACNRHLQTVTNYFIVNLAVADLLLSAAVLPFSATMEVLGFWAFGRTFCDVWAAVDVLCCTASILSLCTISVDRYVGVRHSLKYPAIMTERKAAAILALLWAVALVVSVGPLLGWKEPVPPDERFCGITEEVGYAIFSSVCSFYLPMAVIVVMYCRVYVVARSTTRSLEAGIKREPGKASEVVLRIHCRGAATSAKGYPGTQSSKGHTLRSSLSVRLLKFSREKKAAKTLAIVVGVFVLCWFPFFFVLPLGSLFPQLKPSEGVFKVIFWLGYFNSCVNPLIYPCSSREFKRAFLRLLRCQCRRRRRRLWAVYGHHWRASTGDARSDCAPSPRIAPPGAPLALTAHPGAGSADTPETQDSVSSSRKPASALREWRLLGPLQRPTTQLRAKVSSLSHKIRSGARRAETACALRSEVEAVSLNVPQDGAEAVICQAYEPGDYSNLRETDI
T2 sequence (P43140 whole entry): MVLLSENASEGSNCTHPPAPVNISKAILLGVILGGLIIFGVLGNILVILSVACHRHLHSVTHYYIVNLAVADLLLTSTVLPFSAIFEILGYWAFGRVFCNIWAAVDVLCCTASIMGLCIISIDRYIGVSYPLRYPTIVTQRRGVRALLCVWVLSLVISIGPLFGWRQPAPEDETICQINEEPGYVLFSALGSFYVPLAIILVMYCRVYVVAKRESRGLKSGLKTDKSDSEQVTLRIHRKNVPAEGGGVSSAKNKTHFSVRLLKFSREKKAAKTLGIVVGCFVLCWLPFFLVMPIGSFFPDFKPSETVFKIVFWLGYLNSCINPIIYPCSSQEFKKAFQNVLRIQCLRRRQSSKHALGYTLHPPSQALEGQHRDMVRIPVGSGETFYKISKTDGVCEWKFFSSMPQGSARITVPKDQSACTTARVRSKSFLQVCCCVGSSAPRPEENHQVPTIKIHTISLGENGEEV
How it was run: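 Rat frontal cortex membranes (1/80 wt/vol), no preincubation, in 50 mM Tris pH 7.6 with 4 mM CaCl2 and 0.1% ascorbic acid. Ligand 0.2 nM [3H]prazosin, with phentolamine for nonspecific binding. Incubation 60 min at 25 °C, then filtration. IC50 obtained by regression and converted to pKi with radioligand Kd from saturation experiments.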

[10] = biological target: D(2) dopamine receptor (Rattus norvegicus, UniProt P61169); experiment: In vitro binding affinity towards Dopamine receptor D2 in rat striatum was determined using [3H]-spiperone as radioligand; format: tissue-based
Chain of D(2) dopamine receptor (P61169 whole entry): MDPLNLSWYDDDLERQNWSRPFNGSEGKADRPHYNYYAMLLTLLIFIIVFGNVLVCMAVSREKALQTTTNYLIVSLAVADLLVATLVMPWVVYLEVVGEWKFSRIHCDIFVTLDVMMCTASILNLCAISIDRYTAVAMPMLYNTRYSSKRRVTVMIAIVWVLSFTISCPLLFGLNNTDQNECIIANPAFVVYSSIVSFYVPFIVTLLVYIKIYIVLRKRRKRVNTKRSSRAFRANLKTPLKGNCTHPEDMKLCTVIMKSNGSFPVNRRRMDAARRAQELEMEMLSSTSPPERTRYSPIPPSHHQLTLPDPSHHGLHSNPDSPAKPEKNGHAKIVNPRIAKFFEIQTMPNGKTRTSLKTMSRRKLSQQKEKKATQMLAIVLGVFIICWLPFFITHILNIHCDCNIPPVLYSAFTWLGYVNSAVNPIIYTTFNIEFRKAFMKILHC
How it was run: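 Rat striatal membranes (1/300 wt/vol), no preincubation, in 50 mM Tris pH 7.4 with CaCl2, ascorbic acid, 5 mM KCl, 1 mM MgCl2 and 120 mM NaCl. Ligand 0.2 nM [3H]spiperone, with 100 nM ketanserin masking 5-HT2A sites; raclopride defined nonspecific binding. Incubation 30 min at 37 °C, then filtration. pKi derived from regression-based IC50.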

[11] = biological target: D(2) dopamine receptor (Rattus norvegicus) (UniProt P61169)
Chain of D(2) dopamine receptor (Rattus norvegicus) (P61169 whole entry): as above

[12] = biological target: 5-hydroxytryptamine receptor 1B (Rattus norvegicus, UniProt P28564); experiment: Binding affinity at 5-hydroxytryptamine 1B receptor
Chain of 5-hydroxytryptamine receptor 1B (P28564 whole entry): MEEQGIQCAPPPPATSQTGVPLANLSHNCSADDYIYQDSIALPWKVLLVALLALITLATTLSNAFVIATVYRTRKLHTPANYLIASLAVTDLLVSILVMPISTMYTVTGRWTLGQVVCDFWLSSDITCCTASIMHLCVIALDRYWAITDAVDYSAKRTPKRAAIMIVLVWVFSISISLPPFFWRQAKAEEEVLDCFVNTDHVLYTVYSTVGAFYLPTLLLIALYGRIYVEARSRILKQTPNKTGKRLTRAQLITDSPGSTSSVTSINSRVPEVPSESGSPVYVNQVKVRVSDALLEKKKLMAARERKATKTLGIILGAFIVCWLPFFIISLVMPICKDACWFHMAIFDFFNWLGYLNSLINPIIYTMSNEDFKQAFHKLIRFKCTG
How it was run: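 Rat frontal cortex membranes (1/40 wt/vol) were homogenized in 50 mM Tris pH 7.7 with pargyline, 4 mM CaCl2 and 0.1% ascorbic acid, then preincubated for 30 min at 37 °C. Labelled with 2.0 nM [3H]-5-HT, with 100 nM 8-OH-DPAT and 100 nM mesulergine masking 5-HT1A/5-HT2A sites; 5-CT defined nonspecific binding.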

[13] = biological target: D(2) dopamine receptor (Rattus norvegicus) (UniProt P61169); experiment: Inhibitory activity against methyl-phenidate-induced gnawing at dopamine receptor D2 in rat
How it was run: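 Male Wistar rats (200-220 g) received the test drug sc in water (1.0 mL/kg), then methylphenidate 40.0 mg/kg ip 30 min later. Observation began 30 min after that. Gnawing bouts were counted in 10 s per minute (maximum 10) by a blinded observer.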

Row | Compound | Ki [1] | ED50 [2] | minimal effective dose [3] | minimal effective dose [4] | Max effect [5] | Max effect [6] | Ratio [7] | Ki ratio [8] | Log Ki [9] | Ki [10] | ID50 [11] | Ki [12] | ID50 [13]
1 | c1ccc2c(c1)CC2CCN1CCN(c2cccc3c2OCCO3)CC1 (stereo not given) | 0.589 nM | 0.65 mg/kg | 40 mg/kg | 1.25 mg/kg | 32% | 76% | 32 | 35.4 | -7.66 | 49 nM | > 40 mg/kg |  | 
2 | c1ccc2c(c1)CC(N1CCN(c3cccc4c3OCCO4)CC1)C2 |  | 1.4 mg/kg | 20 mg/kg | 0.63 mg/kg | 46% | 95% | 31.7 | 81 | -6.84 | 347 nM | > 40 mg/kg | 1780 nM | 
3 | c1ccc2c(c1)CCC2CCN1CCN(c2cccc3c2OCCO3)CC1 (stereo not given) | 1.58 nM | 1.29 mg/kg | > 40 mg/kg | 0.63 mg/kg | 19% | 94% | > 63.5 |  |  |  |  |  | > 40 mg/kg
4 | COc1ccccc1N1CCN(C[C@@H](C(=O)NC(C)(C)C)c2ccccc2)CC1 |  | 2.45 mg/kg | 40 mg/kg | 2.5 mg/kg | 50% | 73% | 16 | 35.6 | -5.94 | 389 nM | > 40 mg/kg | > 10000 nM | 
5 | COc1ccccc1N1CCN(CCN2C(=O)CC3(CCCC3)CC2=O)CC1 [BMY-7378] |  | 1.6 mg/kg | 2.5 mg/kg | 1.25 mg/kg | 53% | 64% |  |  |  | 17.4 nM | 0.65 mg/kg | > 10000 nM | 
6 | c1ccc2c(c1)CCCC2CCN1CCN(c2cccc3c2OCCO3)CC1 (stereo not given) | 2.75 nM | 0.4 mg/kg | > 2.5 mg/kg | 0.16 mg/kg | 8% | 70% | > 15.6 |  |  |  | 40 mg/kg | 708 nM | 
7 | c1ccc2c(c1)CC(CCCN1CCN(c3cccc4c3OCCO4)CC1)C2 | 1.26 nM | 0.47 mg/kg | 40 mg/kg | 0.63 mg/kg | 40% | 70% | 63.5 |  |  |  | > 40 mg/kg | 1860 nM | 
8 | Clc1cccc2c1CC2CCCN1CCN(c2cccc3c2OCCO3)CC1 (stereo not given) | 3.72 nM | 3.09 mg/kg | > 10 mg/kg | 0.63 mg/kg | 15% | 60% | > 15.8 |  |  |  | 40 mg/kg | 1100 nM | 
9 | c1ccc2c(c1)CC2CCCN1CCN(c2cccc3c2OCCO3)CC1 (stereo not given) | 0.447 nM | 0.18 mg/kg | 10 mg/kg | 0.16 mg/kg | 100% | 75% | 62.5 |  |  |  | 1.7 mg/kg | 646 nM | 

Reference: ChEMBL document CHEMBL1128459, “Characterization of potent and selective antagonists at postsynaptic 5-HT1A receptors in a series of N4-substituted arylpiperazines” (J Med Chem, 1995)
